Laboratory results reported in ChEMBL document CHEMBL1126638, “Intracellular delivery of bioactive AZT nucleotides by aryl phosphate derivatives of AZT” (J Med Chem, 1993).

What was measured:
MT4 [1] = assay: Anti HIV-1 activity in human lymphocyte MT-4 cell line; type: functional, cell-based
How it was run: (§1)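 Cells at 5 × 10^5/mL infected with HIV-1 (III_B, stocks from infected MT-4 supernatants) or HIV-2 (ROD) at 100 CCID50 per mL, then mixed with compound dilutions. Giant cell formation recorded microscopically at day 4 (CEM). Viable MT-4 cells counted by trypan blue at day 5. EC50 is the concentration giving 50% protection against viral cytopathicity. Mean of two to four independent experiments.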

CCRF-CEM [2] = assay: Anti HIV-1 activity in human lymphocyte CEM/0 cell line; type: functional, cell-based; how it was run: as §1
[3] = EC50 of HIV-2 in CEM/TK versus EC50 of HIV-2 in CEM/0; type: functional
How it was run: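 Ratio of the HIV-2 EC50 in thymidine kinase-deficient CEM/TK⁻ cells to the HIV-2 EC50 in CEM/O cells. Both values come from the cytopathicity-protection assay.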

CCRF-CEM [4] = assay: Antiviral activity in HIV-2 infected CEM cells which are deficient in Thymidine Kinase; type: functional, cell-based; settings: Homo sapiens; how it was run: as §1
MT4 [5] = assay: cytotoxic activity in MT-4 cell line; type: functional; settings: Homo sapiens
How it was run: (§2)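 Mock-infected MT-4 or CEM cell cultures incubated with compound dilutions in the same format as the antiviral assay. CC50 is the concentration reducing viable cell number (MT-4, trypan blue, day 5) […] by 50%. Mean of two to four independent experiments.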

MT4 [6] = assay: Anti HIV-2 activity in human lymphocyte MT-4 cell line; type: functional, cell-based; how it was run: as §1
CCRF-CEM [7] = assay: cytotoxic activity in CEM/0 cell line; type: functional; settings: Homo sapiens; how it was run: as §2
CCRF-CEM [8] = assay: Anti HIV-2 activity in human lymphocyte CEM/0 cell line; type: functional, cell-based; how it was run: as §1
[9] = Selective index is the ratio of cytotoxic concentration to effective concentration against MT-4 cell line; type: functional, MT4
How it was run: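 Selectivity index for HIV-2 in MT-4 cells is the CC50 (mock-infected cultures, trypan blue viable count at day 5) divided by the EC50 (protection of infected cultures from HIV-2 cytopathicity).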

| SMILES | EC50 (MT4 [1]) | EC50 (CCRF-CEM [2]) | Ratio [3] | EC50 (CCRF-CEM [4]) | CC50 (MT4 [5]) | EC50 (MT4 [6]) | CC50 (CCRF-CEM [7]) | EC50 (CCRF-CEM [8]) | Selectivity index [9] |
| --- | --- | --- | --- | --- | --- | --- | --- | --- | --- |
| COC(=O)[C@H](C)NP(=O)(OC[C@H]1O[C@@H](n2cc(C)c(=O)[nH]c2=O)C[C@@H]1N=[N+]=[N-])Oc1ccccc1 (stereo partly drawn) | 0.006 µM | 0.055 µM | 171 | 12 µM | > 50 µM | 0.007 µM | 172 µM | 0.07 µM | >5555 |
| COC(=O)C(C)NP(=O)(OCC1OC(n2cc(C)c(=O)[nH]c2=O)CC1N=[N+]=[N-])Oc1ccc(C)cc1 (stereo not drawn) | 0.051 µM | 0.065 µM | 125 | 7 µM | 27 µM | 0.053 µM | 43 µM | 0.056 µM | 509 |
| CCCc1ccc(OP(=O)(NC(C)C(=O)OC)OCC2OC(n3cc(C)c(=O)[nH]c3=O)CC2N=[N+]=[N-])cc1 (stereo not drawn) | 0.043 µM | 0.041 µM | 59 | 3 µM | 28 µM | 0.045 µM | 32.7 µM | 0.051 µM | 631 |
| CCCCCc1ccc(OP(=O)(NC(C)C(=O)OC)OCC2OC(n3cc(C)c(=O)[nH]c3=O)CC2N=[N+]=[N-])cc1 (stereo not drawn) | 0.103 µM | 0.051 µM | 133 | 8 µM | 7 µM | 0.074 µM | 9 µM | 0.06 µM | 99 |
| COC(=O)C(C)NP(=O)(OCC1OC(n2cc(C)c(=O)[nH]c2=O)CC1N=[N+]=[N-])Oc1ccc(OC)cc1 (stereo not drawn) | 0.071 µM | 0.057 µM | 138 | 9 µM | 182 µM | 0.069 µM | 42.6 µM | 0.065 µM | 2638 |
| CCc1ccc(OP(=O)(NC(C)C(=O)OC)OCC2OC(n3cc(C)c(=O)[nH]c3=O)CC2N=[N+]=[N-])cc1 (stereo not drawn) | 0.068 µM | 0.048 µM | 145 | 8.7 µM | 11 µM | 0.07 µM | 31.7 µM | 0.06 µM | 153 |
| COC(=O)C(Cc1ccccc1)NP(=O)(OCC1OC(n2cc(C)c(=O)[nH]c2=O)CC1N=[N+]=[N-])Oc1ccccc1 (stereo not drawn) | 0.08 µM | 0.097 µM | 62 | 10 µM | 208 µM | 0.11 µM | 161 µM | 0.16 µM | 2356 |
| COC(=O)C(C)NP(=O)(OCC1OC(n2cc(C)c(=O)[nH]c2=O)CC1N=[N+]=[N-])Oc1ccc(F)cc1 (stereo not drawn) | 0.041 µM | 0.048 µM | 46 | 3 µM | 206 µM | 0.054 µM | 128 µM | 0.065 µM | 3815 |
| COC(=O)C(NP(=O)(OCC1OC(n2cc(C)c(=O)[nH]c2=O)CC1N=[N+]=[N-])Oc1ccccc1)C(C)C (stereo not drawn) | 0.099 µM | 0.14 µM | 62 | 13 µM | 205 µM | 0.087 µM | 123 µM | 0.21 µM | 1891 |
| Cc1cn([C@H]2C[C@H](N=[N+]=[N-])[C@@H](CO)O2)c(=O)[nH]c1=O [ZIDOVUDINE] | 0.002 µM | 0.003 µM | > 28600 | > 100 µM | 6 µM | – | > 500 µM | 0.004 µM | 2000 |
| COC(=O)CNP(=O)(OCC1OC(n2cc(C)c(=O)[nH]c2=O)CC1N=[N+]=[N-])Oc1ccccc1 (stereo not drawn) | 0.16 µM | 0.097 µM | > 435 | > 100 µM | > 500 µM | 0.2 µM | > 500 µM | 0.23 µM | >2500 |
